# Assay results as given in ChEMBL document CHEMBL1123816, “Synthesis and antidepressant properties of novel 2-substituted 4,5-dihydro-1H-imidazole derivatives” (J Med Chem, 1987).
# How the values were obtained:
# [1] = target: T1, Adrenergic receptor alpha-1 (Rattus norvegicus, UniProt P15823+P23944+P43140); assay: Ability to displace [3H]prazosin from alpha-1 adrenergic receptor in rat brain homogenates in vitro; format: tissue-based
# T1 sequence (P15823 whole entry): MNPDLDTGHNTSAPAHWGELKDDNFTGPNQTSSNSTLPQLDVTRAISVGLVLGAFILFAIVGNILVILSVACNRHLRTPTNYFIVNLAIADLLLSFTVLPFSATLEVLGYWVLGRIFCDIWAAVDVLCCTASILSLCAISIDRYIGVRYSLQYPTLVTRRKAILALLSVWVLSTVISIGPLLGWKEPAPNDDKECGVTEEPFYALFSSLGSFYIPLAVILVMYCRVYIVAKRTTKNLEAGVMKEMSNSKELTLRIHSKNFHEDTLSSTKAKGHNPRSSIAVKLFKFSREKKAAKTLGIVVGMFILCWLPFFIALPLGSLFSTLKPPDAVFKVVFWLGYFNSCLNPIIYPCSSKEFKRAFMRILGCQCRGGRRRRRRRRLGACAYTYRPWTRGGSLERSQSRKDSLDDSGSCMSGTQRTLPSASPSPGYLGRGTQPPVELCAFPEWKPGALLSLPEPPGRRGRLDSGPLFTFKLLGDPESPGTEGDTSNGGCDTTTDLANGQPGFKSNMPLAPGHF
# T1 sequence (P23944 whole entry): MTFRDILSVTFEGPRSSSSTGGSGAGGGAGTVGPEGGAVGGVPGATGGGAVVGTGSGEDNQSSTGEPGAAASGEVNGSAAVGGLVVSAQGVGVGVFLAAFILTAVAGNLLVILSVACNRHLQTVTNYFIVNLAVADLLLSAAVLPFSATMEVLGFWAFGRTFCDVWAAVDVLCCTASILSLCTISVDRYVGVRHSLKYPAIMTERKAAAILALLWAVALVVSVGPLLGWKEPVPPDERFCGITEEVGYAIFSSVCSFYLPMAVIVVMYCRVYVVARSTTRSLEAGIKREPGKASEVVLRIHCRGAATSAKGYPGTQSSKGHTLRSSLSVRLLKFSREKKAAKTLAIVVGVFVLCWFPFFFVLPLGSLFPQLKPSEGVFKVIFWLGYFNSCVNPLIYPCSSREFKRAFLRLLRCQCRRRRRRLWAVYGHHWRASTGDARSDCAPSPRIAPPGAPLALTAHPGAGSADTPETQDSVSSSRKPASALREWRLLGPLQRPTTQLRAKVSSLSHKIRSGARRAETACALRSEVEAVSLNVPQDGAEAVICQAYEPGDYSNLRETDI
# T1 sequence (P43140 whole entry): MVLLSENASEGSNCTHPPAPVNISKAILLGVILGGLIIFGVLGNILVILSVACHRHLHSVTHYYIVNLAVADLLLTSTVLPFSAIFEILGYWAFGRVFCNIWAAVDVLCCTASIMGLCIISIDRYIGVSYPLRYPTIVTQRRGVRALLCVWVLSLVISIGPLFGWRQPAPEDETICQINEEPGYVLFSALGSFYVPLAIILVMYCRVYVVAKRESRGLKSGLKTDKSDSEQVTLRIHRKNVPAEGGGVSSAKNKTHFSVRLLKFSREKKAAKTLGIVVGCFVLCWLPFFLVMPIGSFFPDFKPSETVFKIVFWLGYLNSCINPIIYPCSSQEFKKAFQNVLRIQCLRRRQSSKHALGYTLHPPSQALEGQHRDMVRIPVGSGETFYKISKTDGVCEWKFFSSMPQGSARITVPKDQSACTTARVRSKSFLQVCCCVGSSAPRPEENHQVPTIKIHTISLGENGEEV
# In short: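 Rat brain cortex membranes in 50 mM Tris pH 7.7, washed at 48000g, final resuspension 150 volumes. Incubated with 0.03 nM [3H]prazosin and graded test concentrations for 90 min at 25 °C. Unlabeled phentolamine (10 μM) defined nonspecific binding. Filtered on GF/B, scintillation counted. Triplicate assays; IC50 from logit plot converted to apparent Ki via Cheng–Prusoff.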
# [2] = selectivity ratio (Alpha-1[Methoxiamine]/Alpha2[clonidine]
# In short: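 Ratio derived from Schild pA2 values in rat vas deferens: α1 antagonism against methoxamine contractions (24 °C Krebs, three antagonist concentrations) versus α2 antagonism against clonidine inhibition of field-stimulated twitch (33–34 °C, 80 V, 1 ms, 0.15 Hz).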
Compound,Ki [1],Selectivity ratio [2],Ratio [2]
CC1=C(CC2=NCCN2)CCc2ccccc21.Cl,148 nM,1.3,
C1=C(CC2=NCCN2)CCc2ccccc21.Cl [NAPAMEZOLE HYDROCHLORIDE],78 nM,,7.8
